This note sets out measurements from ChEMBL document CHEMBL4304739, “Discovery of 3-(Indol-5-yl)-indazole Derivatives as Novel Myeloid Differentiation Protein 2/Toll-like Receptor 4 Antagonists for Treatment of Acute Lung Injury” (J Med Chem, 2019).

SMILES strings stand for the structures. The source made the active and inactive calls. The rule behind the calls is not given here.

Assay [1] concerns Mus musculus. Put plainly: Antiinflammatory activity in LPS-induced C57BL/6 mouse model of acute lung injury assessed as appearance of normal pulmonary lobule structure at 5 to 10 mg/kg, iv pretreated for 15 mins followed by LPS stimulation and measured after 6 hrs by H and E staining-based microscopic analysis. The format is functional, organism-based. The method in brief: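 Male C57BL/6 mice (18−22 g; n=8 per group). Compound in 0.1% CMC-Na given by tail vein injection 15 min before intraperitoneal LPS (20 mg/kg); controls received saline. Mice were sacrificed 6 h after LPS, and serum and lung tissue were collected.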

The test system of assay [2] is Tyrosine-protein kinase ABL1 (Homo sapiens), P00519 [T315I]. The experiment in a line: Inhibition of human phosphorylated ABL1 T315I mutant (S229 to K512 residues) expressed in mammalian expression system at 1 uM by Kinomescan method. The method in brief: (§1)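 KINOMEscan competition binding screen at 1 μM compound. Results reported as % of control = (test − positive control)/(DMSO negative control − positive control) × 100, where lower values mean stronger hits.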

The target of assay [3] is Tyrosine-protein kinase ABL1 (Homo sapiens) (UniProt P00519). The experiment in a line: Inhibition of wild-type human non-phosphorylated ABL1 (S229 to K512 residues) expressed in mammalian expression system at 1 uM by Kinomescan method. The method in brief:
as §1

Assay [4] addresses Activin receptor type-1B (Homo sapiens) (UniProt P36896). Put plainly: Inhibition of wild-type human ACVR1B (S187 to I505 residues) expressed in bacterial expression system at 1 uM by Kinomescan method. The method in brief:
as §1

Assay [5] addresses RAC-alpha serine/threonine-protein kinase (Homo sapiens) (UniProt P31749). The experiment in a line: Inhibition of wild-type human partial length AKT1 expressed in bacterial expression system at 1 uM by Kinomescan method. The method in brief:
as §1

For assay [6], the target named is RAC-beta serine/threonine-protein kinase (Homo sapiens) (UniProt P31751). The experiment in a line: Inhibition of wild-type human partial length AKT2 expressed in bacterial expression system at 1 uM by Kinomescan method. The method in brief:
as §1

Assay [7] addresses Bone morphogenetic protein receptor type-2 (Homo sapiens) (UniProt Q13873). The experiment in a line: Inhibition of wild-type human partial length BMPR2 (R179 to Q526 residues) expressed in mammalian expression system at 1 uM by Kinomescan method. The method in brief:
(§2)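 Binding-competition screen on the KINOMEscan platform, run by the provider, with the test compound at 1 μM. Readout is percent of control: (test signal − positive control signal)/(negative control signal − positive control signal) × 100. The DMSO negative control is set as 100% Ctrl and a control compound as 0% Ctrl. Lower values mean stronger hits.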

The target in assay [8] is Cyclin-dependent kinase 19 (Homo sapiens) (UniProt Q9BWU1). Put plainly: Inhibition of wild-type human partial length CDK11 (M1 to N360 residues) expressed in bacterial expression system at 1 uM by Kinomescan method. The method in brief:
as §2

Assay [9] concerns the target Macrophage colony-stimulating factor 1 receptor (Homo sapiens) (UniProt P07333). Put plainly: Inhibition of wild-type human partial length CSF1R (I564 to S939 residues) expressed in bacterial expression system at 1 uM by Kinomescan method. The method in brief:
as §2

Assay [10] has as its target Casein kinase I isoform gamma-1 (Homo sapiens) (UniProt Q9HCP0). The experiment in a line: Inhibition of wild-type human partial length CSNK1G1 (T15 to S353 residues) expressed in bacterial expression system at 1 uM by Kinomescan method. The method in brief:
as §2

The target of assay [11] is Insulin-like growth factor 1 receptor (Homo sapiens) (UniProt P08069). The experiment in a line: Inhibition of wild-type human partial length IGF1R (L972 to D1294 residues) expressed in bacterial expression system at 1 uM by Kinomescan method. The method in brief: as §2
The target in assay [12] is Inhibitor of nuclear factor kappa-B kinase subunit alpha (Homo sapiens) (UniProt O15111). Put plainly: Inhibition of wild-type human full length IKK-alpha (M1 to E745 residues) expressed in mammalian expression system at 1 uM by Kinomescan method. The method in brief:
as §1

Assay [13] deals with Inhibitor of nuclear factor kappa-B kinase subunit beta (Homo sapiens) (UniProt O14920). The experiment in a line: Inhibition of wild-type human full length IKK-beta (M1 to S756 residues) expressed in mammalian expression system at 1 uM by Kinomescan method. The method in brief:
as §1

Assay [14] concerns the target Mitogen-activated protein kinase 10 (Homo sapiens) (UniProt P53779). Put plainly: Inhibition of wild-type human partial length JNK3 (V28 to Q422 residues) expressed in mammalian expression system at 1 uM by Kinomescan method. The method in brief: as §2
The target in assay [15] is Dual specificity mitogen-activated protein kinase kinase 2 (Homo sapiens) (UniProt P36507). The experiment in a line: Inhibition of wild-type human full length MEK2 (M1 to V400 residues) expressed in mammalian expression system at 1 uM by Kinomescan method. The method in brief: as §1
Assay [16] concerns the target Mitogen-activated protein kinase kinase kinase 9 (Homo sapiens) (UniProt P80192). Put plainly: Inhibition of wild-type human partial length MLK1 (V88 to W426 residues) expressed in bacterial expression system at 1 uM by Kinomescan method. The method in brief:
as §2

The target of assay [17] is Serine/threonine-protein kinase PAK 1 (Homo sapiens) (UniProt Q13153). Put plainly: Inhibition of wild-type human partial length PAK1 (S149 to H545 residues) expressed in bacterial expression system at 1 uM by Kinomescan method. The method in brief: as §2
The target in assay [18] is Phosphatidylinositol 4,5-bisphosphate 3-kinase catalytic subunit alpha isoform (Homo sapiens) (UniProt P42336). Put plainly: Inhibition of wild-type human partial length PIK3CA (R108 to N1068 residues) expressed in mammalian expression system at 1 uM by Kinomescan method. The method in brief: as §2
Assay [19] concerns the target Serine/threonine-protein kinase pim-1 (Homo sapiens) (UniProt P11309). The experiment in a line: Inhibition of wild-type human partial length PIM1 (A15 to K313 residues) expressed in bacterial expression system at 1 uM by Kinomescan method. The method in brief:
as §2

The target in assay [20] is Serine/threonine-protein kinase PLK3 (Homo sapiens) (UniProt Q9H4B4). The experiment in a line: Inhibition of wild-type human partial length PLK3 (A42 to L334 residues) expressed in mammalian expression system at 1 uM by Kinomescan method. The method in brief:
as §2

Assay [21] addresses Rho-associated protein kinase 2 (Homo sapiens) (UniProt O75116). The experiment in a line: Inhibition of wild-type human partial length ROCK2 (M1 to T431 residues) expressed in mammalian expression system at 1 uM by Kinomescan method. The method in brief:
as §2

For assay [22], the target named is NUAK family SNF1-like kinase 2 (Homo sapiens) (UniProt Q9H093). The experiment in a line: Inhibition of wild-type human partial length SNARK (P22 to A333 residues) expressed in mammalian expression system at 1 uM by Kinomescan method. The method in brief:
(§3)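 Single-concentration screen at 1 μM on the KINOMEscan panel (98 kinases), run by the platform provider. Results are given as percent of control: % Ctrl = [(test signal − positive control signal)/(negative control signal − positive control signal)] × 100. DMSO serves as negative control (100% Ctrl) and a control compound as positive control (0% Ctrl). Lower values mean stronger binding hits.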

The target of assay [23] is Proto-oncogene tyrosine-protein kinase Src (Homo sapiens) (UniProt P12931). The experiment in a line: Inhibition of wild-type human partial length SRC (L240 to L536 residues) expressed in bacterial expression system at 1 uM by Kinomescan method. The method in brief: as §3
Assay [24] deals with Non-receptor tyrosine-protein kinase TYK2 (Homo sapiens) (UniProt P29597). The experiment in a line: Inhibition of wild-type human partial length TYK2 JH1 catalytic domain (V877 to C1187 residues) expressed in mammalian expression system at 1 uM by Kinomescan method. The method in brief: as §3

On to `O=C(Nc1ccc2[nH]nc(-c3ccc4[nH]ccc4c3)c2c1)c1c(Cl)cccc1Cl`, for which the result in [1] was Active. In addition, the inhibition result in assay [2], in assay [3], in assay [4], in [5], in assay [6] and in assay [7] was “inactive” throughout. Also, the inhibition entry in assay [8], in [9], in [10], in assay [11], in assay [12] and in assay [13] was “inactive” each time. The inhibition result in assay [14], in [15], in assay [16], in assay [17], in [18] and in assay [19] was “inactive” in each case. Further, the inhibition entry in [20], in assay [21], in [22], in [23] and in assay [24] was “inactive” each time.
